Compound activity (PubChem BioAssay)
CHO parental Ca – counter-screen: ATP calcium response change in parental CHO cells; parental CHO-K1, ATP-induced calcium, Fluo-8 fluorescence; inhibition, % at 5.6 µM; actives 0.63% (n = 330,000);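 active = inhibition above that plate's mean sample inhibition plus 3 SD, cut at about 26% in these data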;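 also: 0% = ATP-challenged DMSO wells and 100% = DMSO wells without ATP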
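Test system: parental CHO cells; detection: calcium-sensitive Fluo-8 fluorescence; evaluation: percent inhibition of calcium signal; also added: ATP as calcium-mobilizing challenge; repeats: one well per compound; control set: ATP-challenged DMSO wells low, unchallenged DMSO wells high; compound: single nominal dose of 5.6 µM per compound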
TAAR1 ag – agonists of human TAAR1; AID 624467; CHO RD-HGA16 TAAR1, Fluo-8 calcium fluorescence; vehicle wells 0%, saturating PEA agonist 100%; actives 0.99% (n = 360,000); Q96RJ0; activation, % at 3 µM;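 active = activation above the mean activation of all test compounds in the run plus 3 SD, cut at about 38% in these data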
Target sequence (Q96RJ0 whole entry, looked up): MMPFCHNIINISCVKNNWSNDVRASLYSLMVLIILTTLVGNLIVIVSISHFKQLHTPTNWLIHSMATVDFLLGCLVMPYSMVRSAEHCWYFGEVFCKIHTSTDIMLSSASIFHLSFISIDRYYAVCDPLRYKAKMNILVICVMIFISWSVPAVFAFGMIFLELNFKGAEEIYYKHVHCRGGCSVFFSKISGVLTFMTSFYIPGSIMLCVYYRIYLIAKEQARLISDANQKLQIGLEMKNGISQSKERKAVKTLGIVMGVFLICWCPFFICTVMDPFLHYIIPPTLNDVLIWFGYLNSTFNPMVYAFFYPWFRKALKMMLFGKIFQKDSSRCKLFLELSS
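Assay system – CHO-derived RD-HGA16 cells with stable Gα16 and human TAAR1 · Compound dosing – one-point dosing at 3 µM (nominal) · Incubation – 17-24 h seeding, 75 min 37 °C dye, 30 min RT · Measured by – kinetic Fluo-8 calcium fluorescence · Control set – DMSO vehicle as 0%, PEA at EC100 as 100% · Repeats – single well for each compound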
TAAR1 antag – antagonists of human TAAR1 | CHO RD-HGA16 TAAR1, Fluo-8 calcium fluorescence, antagonist | inhibition, % at 3 µM | actives 1.5% (n = 360,000) | AID 624466;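 active = inhibition above a per-plate cutoff, the mean inhibition of test compounds on that plate plus 3 SD, cut at about 49% in these data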;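 also: 0% = DMSO plus EC80 beta-PEA response and 100% = DMSO alone without agonist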
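Test system: CHO RD-HGA16 cells bearing hTAAR1 | Reagent: β-PEA, EC80 | Compound dosing: 3 µM, single point | Schedule: Dye loading 75 min at 37 °C, then 30 min room temperature | Signal: Calcium fluorescence with Fluo-8 | Evaluation: Percent inhibition of PEA-evoked calcium signal, max/basal emission ratio | Control set: DMSO-only wells and EC80 β-PEA-stimulated wells | Repeats: Singlicate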
OX1R antag-1 – blocks the human orexin 1 receptor; O43613; OX1R-expressing cells, FRET antagonist read-out; inhibition, % at 6.6 µM; actives 1.8% (n = 330,000); in the data active = inhibition mostly above about 38%, no sharp cut-off; inactive = mostly below about 40%;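 also: 0% = agonist challenge alone and 100% = reference antagonist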
OX1R antag-2 – blocks the human orexin 1 receptor. CHO/OX1R cells, Fluo-8 calcium fluorescence, orexin A. inhibition, % at 5 µM. actives 0.43% (n = 330,000). AID 434989;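 active = inhibition above its plate's threshold, mean inhibition of all tested compounds on the plate plus 3 SD, cut at about 37% in these data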;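 also: 0% = orexin A challenge wells and 100% = SB-334867-A antagonist wells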
GPR7 antagonist – blocks human GPR7 receptor signaling; P48145; GPR7-expressing cells, fluorescence antagonist assay; inhibition, % at 4.4 µM; actives 1.1% (n = 290,000); AID 1861; in the data active = inhibition above about 16%, passing the limit was not always enough;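 also: cells stimulated with the agonist NPW; 0% = agonist with vehicle and 100% = vehicle without agonist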
* marks the source's active call; other numbers are inactive results; · = no result shown; ! = not active in a repeat. An excerpt weighted towards active compounds, which were near 4.6% of everything screened.

SMILES	CHO parental Ca	TAAR1 ag	TAAR1 antag	OX1R antag-1	OX1R antag-2	GPR7 antagonist
COC(=O)C1C(c2ccc(I)cc2)CC2CCC1N2C (configuration not stated)	·	2	-11	·	·	·
COC(=O)C1=C(c2c(C)noc2C)C[C@@H]2CC[C@H]1N2C(=O)NCCCOC(C)C	-3	4	-12	-2	-10	·
Cc1ccc(-c2cc(-c3ccccc3)cc(-c3ccccc3)[n+]2-c2ccccc2)cc1	74*	34	104*	19	71*	·
Cc1nnc2n1-c1ccc(Cl)cc1C(c1ccccc1)=NC2	·	·	·	·	·	-5
Cc1ccc(-c2cc(-c3ccc(C)cc3)[n+](-c3ccccc3)c(-c3ccc(C)cc3)c2)cc1	71*	·	·	39	91*	·
CSCCC(c1nnnn1-c1ccc2c(c1)OCCO2)N1CCC(n2c(=O)[nH]c3ccccc32)CC1 (configuration not stated)	·	13	62*	·	·	·
CCC1CCC(C)N(N=O)C1 (configuration not stated)	·	0	-5	·	·	·
O=C(CSC1c2ccccc2-c2ccccc21)N/N=C/c1ccccc1O	-7	8	38	60*	-1	11
Cn1ncnc2c(=O)n(C)c(=O)nc1-2	-17	·	·	103*	8	·
CCCCCOc1ccc(C)cc1CN(CCCl)CCCl	-15	1	-10	4	-31	30*
O=[N+]([O-])c1ccc(N2CCNCC2)cc1NCC1CCCO1 (configuration not stated)	-4	7	-9	36	-20	2
Cc1ccc(-n2c(O)c(C=Nc3ccc(S(=O)(=O)N(C)C)cc3)c(=O)[nH]c2=O)cc1	-7	2	-2	4	-10	-11
COC(=O)C[C@]1(C(=O)OC)CN(C#N)N(c2ccc(Cl)cc2)C12c1ccccc1-c1ccccc12	-11	7	-9	-5	-8	24*
COc1cccc(C(=O)NCCN2CCC3(CC2)C(=O)NCN3c2ccccc2)c1	·	10	5	·	·	·
CN(CCc1ccccc1)Cc1ccccc1[N+](=O)[O-]	-5	5	-1	29	-7	-14
C/C(=N\NC(=O)c1ccncc1)c1c(O)[nH]c(=O)[nH]c1=O	-10	2	-2	18	-13	·
Cc1ccc(N2C(=O)NC(=O)/C(=C/C=C/c3ccco3)C2=O)cc1	-10	37	51*	15	2	-2
O=C1NC(=O)N(Cc2ccc(F)cc2)C(=O)/C1=C\C=C\c1ccco1	2	17	30	3	3	-5
C1CCCN(C2CCNCC2)CC1	10	2	-8	10	-11	-23
O=[N+]([O-])c1ccc(N2CCCNCC2)c2ncccc12	-3	3	8	40*	-6	-5
Cn1nc(-c2ccc(OCC(=O)N3CCN(Cc4ccccc4)CC3)cc2)c2ccccc2c1=O	36*!	14	32	23	9	-2
Cc1c(N=Nc2c(O)n(C)c(=O)n(C)c2=O)c(=O)n(-c2ccccc2)n1C	-4	0	-6	64*	-14	-3
O=[N+]([O-])c1ccc(N2CCOCC2)c2cccnc12	-2	2	-10	71*	16	-12
COC(=O)[C@@H]1[C@@H](C(=O)OC)C2(c3ccccc3-c3ccccc32)N(c2ccc(Cl)cc2)N1C#N	-15	10	15	12	-23	16*
CCOc1ccc(-c2c(C)n(-c3ccc(OCC)cc3)c3[n+]2CCCCC3)cc1	40*	5	-21	26	-2	46*
C/C(=N\NC(N)=O)c1c(O)n(C)c(=O)n(C)c1=O	35*	3	-2	14	-10	-15
Cc1ccc(-n2c(CNCc3ccc(F)cc3)nc3ccccc3c2=O)cc1	·	0	6	·	·	-19
CC1OC(OC2C=C3CCC4C(CCC5(C)C(c6ccc(=O)oc6)CCC45O)C3(C)CC2)C(O)C(OC2OC(CO)C(O)C(O)C2O)C1O (configuration not stated)	·	-1	2	·	·	·
CCC(c1nnnn1-c1ccc2c(c1)OCCO2)N1CCC(n2c(=O)[nH]c3ccccc32)CC1 (configuration not stated)	·	18	66*	·	·	·
